These results are taken from ChEMBL document CHEMBL3751796, “Structure-Based Discovery of Novel Cyclophilin A Inhibitors for the Treatment of Hepatitis C Virus Infections” (J Med Chem, 2015).

One data set has as its system Hepatitis C virus. The data set is described as follows: Antiviral activity against recombinant HCV genotype 2a JFH1 infected in human […] for 5 hrs measured on day 3 post infection by luciferase reporter gene assay. Type of data set: functional, organism-based, Hepacivirus hominis. The following applies: JFH-1, Huh-7. In outline: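 Huh7.5 cells infected with JFH1-Luc virus (MOI 0.004) for 5 h at 37 °C with 3-fold serial dilutions of compound. Renilla luciferase read from lysates on day 3 postinfection to derive EC50.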
In general terms: A reporter such as luciferase makes a cellular process visible.

Data set [1] in a line: Cytotoxicity against mock-infected human Huh7.5 cells assessed as reduction in cell viability incubated for 5 hrs by MTT assay. The format is cell-based, Huh-7. To be noted: mock-infected Huh7.5 cells. In outline:
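Mock-infected Huh7.5 cells run alongside the JFH1-Luc antiviral assay with 3-fold serial dilutions. Viability read by MTT assay to give CC50.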

Data set [2] in a line: Selectivity index, ratio of CC50 for mock-infected human Huh7.5 cells to EC50 for recombinant HCV genotype 2a JFH1. Further details: species or system Huh-7. The essentials:
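Huh7.5 cells infected with JFH1-Luc virus (MOI 0.004, 5 h, 37 °C) in the presence of 3-fold serial dilutions. EC50 came from Renilla luciferase on day 3. CC50 came from MTT viability of mock-infected Huh7.5 cells treated in parallel. SI = CC50/EC50.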

Usually EC50 stands for the concentration at which the effect is half-maximal. For orientation: CC50 means the concentration at which the toxic effect on the cells reaches its halfway point. In the case of `COc1ccc(C(C(=O)NC2CCCCC2)N(C(=O)Cc2c[nH]c3ccccc23)c2ccccc2)cc1OC` (configuration not stated), in the data set with Hepatitis C virus, the EC50 was greater than 22.3 µM. Also, the CC50 at 5 h in data set [1] was 22.5 µM.
On to `COc1ccc(N(C(=O)c2cc(C)ccc2C)C(C(=O)NC2CCCCC2)c2ccc([N+](=O)[O-])cc2)cc1OC` (configuration not stated), for which the EC50 in the data set on Hepatitis C virus was 7.9 µM. The “Ratio CC50/EC50” value in data set [2] amounted to 8.6. Besides, in data set [1], the CC50 at 5 h amounted to 68.3 µM.
For `CC(C)c1ccc(N(C(=O)c2ccccc2)C(C(=O)NC2CCCCC2)c2ccc(Cl)cc2)cc1` (configuration not stated), in that order: 6.7 µM, 9.6 and 64.5 µM.
For `COc1cccc(CCC(=O)N(c2ccc(OC)c(OC)c2)C(C(=O)NC2CCCCC2)c2ccc(O)cc2)c1` (configuration not stated), the EC50 in the data set on Hepatitis C virus was 15.5 µM. In data set [2], the “Ratio CC50/EC50” value was determined as 3.3. Besides, the cytotoxic concentration (CC50) at 5 h in data set [1] turned out to be 51.5 µM.
As to `COc1ccc(CCC(=O)N(c2ccc(C(C)C)cc2)C(C(=O)NC2CCCCC2)c2ccc(Cl)cc2)cc1` (configuration not stated), the half-maximal effective concentration (EC50) in the data set on Hepatitis C virus was greater than 100 µM. The CC50 at 5 h in data set [1] is greater than 100 µM.
As for `CC(=O)N(c1ccc(C(C)C)cc1)C(C(=O)NC1CCCCC1)c1ccc(Cl)cc1` (configuration not stated), the EC50 with Hepatitis C virus came out at 10.8 µM. For the same molecule, the “Ratio CC50/EC50” value in data set [2] is 8.2. Besides, the CC50 at 5 h in data set [1] was determined as 89.2 µM.
For `NC(=O)c1ncn([C@@H]2O[C@H](CO)[C@@H](O)[C@H]2O)n1` [RIBAVIRIN], the EC50 in the data set on Hepatitis C virus worked out at 16.3 µM. Further, the “Ratio CC50/EC50” value in data set [2] is greater than 6.1. Moreover, the CC50 at 5 h in data set [1] is greater than 100 µM.
As for `CCCCCNC(=O)C(c1ccc2c(c1)OCO2)N(C(=O)CCCC)c1ccc(OC)c(OC)c1` (configuration not stated), the EC50 in the data set with Hepatitis C virus was greater than 32.2 µM. Further, the CC50 at 5 h in data set [1] was 32.2 µM.
With `COc1ccc(CCC(=O)N(c2ccc(OC)c(OC)c2)C(C(=O)NC2CCCCC2)c2ccc(Cl)cc2)cc1` (configuration not stated), the EC50 in the data set with Hepatitis C virus came to 31.1 µM. In data set [2], the “Ratio CC50/EC50” value was determined as 1.8. In addition, in data set [1], the 50% cytotoxic concentration (CC50) at 5 h amounted to 57.4 µM.
Turning to `O=C(NC1CCCCC1)C(c1ccc(Cl)cc1)N(C(=O)Cc1c[nH]c2ccccc12)c1ccccc1` (configuration not stated), in the data set on Hepatitis C virus, the EC50 came to 3.3 µM. Also, in data set [2], the “Ratio CC50/EC50” value was determined as 3.1. The cytotoxic concentration (CC50) at 5 h in data set [1] came out at 10.2 µM.
For the molecule `COc1ccc(N(C(=O)Cc2c[nH]c3ccccc23)C(C(=O)NC2CCCCC2)c2ccc([N+](=O)[O-])cc2)cc1` (configuration not stated), the concentration for a half-maximal effect (EC50) in the data set on Hepatitis C virus is 2.5 µM. The “Ratio CC50/EC50” value in data set [2] was 3.4. Besides, in data set [1], the CC50 at 5 h was found to be 8.5 µM.
On the same counts, the results for `COc1ccc([N+](=O)[O-])c(C(=O)N(CCc2ccc(OC)c(OC)c2)C(C(=O)NC2CCCCC2)c2ccc([N+](=O)[O-])cc2)c1` (configuration not stated) are 34.8 µM, greater than 2.8 and greater than 100 µM.
For `COc1ccc(N(C(=O)Cc2c[nH]c3ccccc23)C(C(=O)NC2CCCCC2)c2ccc(F)cc2)cc1` (configuration not stated), in that order: 26.5 µM, 2.4 and 63.6 µM.
On the same counts, the results for `COc1ccc(CCC(=O)N(c2ccc(Br)cc2)C(C(=O)NC2CCCCC2)c2ccc([N+](=O)[O-])cc2)cc1` (configuration not stated) are 6.1 µM, 1.6 and 9.8 µM.
In the case of `COc1cccc(CCN(C(=O)c2ccc(Cl)nc2)C(C(=O)NC2CCCCC2)c2ccc([N+](=O)[O-])cc2)c1` (configuration not stated), the concentration giving a half-maximal response (EC50) in the data set with Hepatitis C virus stood at 7.2 µM. The “Ratio CC50/EC50” value in data set [2] is on record as greater than 13.8. The half-maximal cytotoxic concentration (CC50) at 5 h in data set [1] is greater than 100 µM.
On the same counts, the results for `COc1cc(C(C(=O)NC2CCCCC2)N(C(=O)Cc2c[nH]c3ccccc23)c2ccccc2)cc(OC)c1OC` (configuration not stated) are 16.3 µM, 2.2 and 36.8 µM.
For the molecule `COc1ccc(CCN(C(=O)c2ccccc2)C(C(=O)NC2CCCCC2)c2ccc([N+](=O)[O-])cc2)cc1OC` (configuration not stated), in the data set on Hepatitis C virus, the EC50 is 8.9 µM. Also, the “Ratio CC50/EC50” value in data set [2] was greater than 11.2. In addition, the CC50 at 5 h in data set [1] was greater than 100 µM.
On to `COc1ccccc1N(C(=O)Cc1c[nH]c2ccccc12)C(C(=O)NC1CCCCC1)c1cc(OC)c(OC)c(OC)c1` (configuration not stated), for which the EC50 in the data set with Hepatitis C virus was greater than 23.2 µM. For the same molecule, in data set [1], the CC50 at 5 h turned out to be 23.2 µM.
On the same counts, the results for `O=C(NC1CCCCC1)C(c1ccccc1)N(C(=O)Cc1c[nH]c2ccccc12)c1ccccc1` (configuration not stated) are greater than 30.5 µM and 30.5 µM.
For `COc1ccc(N(C(=O)Cc2c[nH]c3ccccc23)C(C(=O)NC2CCCCC2)c2ccc(OC)c(OC)c2OC)cc1OC` (configuration not stated), in that order: greater than 27.1 µM and 27.1 µM.
In the case of `COc1ccc(N(C(=O)c2cccc(C)c2C)C(C(=O)NC2CCCCC2)c2ccc(O)cc2)cc1OC` (configuration not stated), the EC50 in the data set with Hepatitis C virus came to 11.4 µM. Besides, the “Ratio CC50/EC50” value in data set [2] came to 6.1. The CC50 at 5 h in data set [1] amounted to 69.8 µM.
